We go through 39 compounds from the M2OR odorant receptor database.

Settings in all cases: stereoisomer not certain
One assay concerns the target T1, OR5K3 (Homo sapiens) (UniProt A6NET4).
T1 sequence (whole entry): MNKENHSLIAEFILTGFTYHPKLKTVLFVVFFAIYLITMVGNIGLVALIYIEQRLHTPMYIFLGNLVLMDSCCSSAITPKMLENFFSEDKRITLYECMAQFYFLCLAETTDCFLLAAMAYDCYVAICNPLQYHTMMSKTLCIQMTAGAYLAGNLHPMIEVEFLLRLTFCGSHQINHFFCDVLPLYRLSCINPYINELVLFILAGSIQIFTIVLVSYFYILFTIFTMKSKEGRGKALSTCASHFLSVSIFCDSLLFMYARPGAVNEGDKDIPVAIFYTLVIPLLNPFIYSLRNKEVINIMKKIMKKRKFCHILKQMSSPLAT
In outline: (§1)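 Values were gathered from published papers (main text and supplementary material), with extra details requested from the original authors when needed, and checked for typos and inconsistencies. Each receptor–molecule pair is called responsive (active) if the original authors judged the measured signal statistically different from baseline, and non-responsive (inactive) otherwise. Assay methods varied by source, often transient mammalian cell-line luciferase assays. Recorded details include cell line, G-protein, co-transfected protein and tags.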

The target in a further assay is T2, OR5K4 (Homo sapiens) (UniProt A6NMS3).
T2 sequence (whole entry): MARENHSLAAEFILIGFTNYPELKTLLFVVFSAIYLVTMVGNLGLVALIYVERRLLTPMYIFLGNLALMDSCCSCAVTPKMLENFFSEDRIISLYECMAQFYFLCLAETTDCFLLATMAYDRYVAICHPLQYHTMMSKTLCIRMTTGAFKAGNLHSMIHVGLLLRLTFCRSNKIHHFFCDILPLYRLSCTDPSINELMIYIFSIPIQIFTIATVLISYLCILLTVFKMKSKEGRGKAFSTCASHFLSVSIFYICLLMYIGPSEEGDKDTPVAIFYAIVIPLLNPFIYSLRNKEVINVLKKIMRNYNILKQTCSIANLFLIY
In a few lines:
as §1

Another assay addresses T3, OR5M3 (Homo sapiens) (UniProt Q8NGP4).
T3 sequence (whole entry): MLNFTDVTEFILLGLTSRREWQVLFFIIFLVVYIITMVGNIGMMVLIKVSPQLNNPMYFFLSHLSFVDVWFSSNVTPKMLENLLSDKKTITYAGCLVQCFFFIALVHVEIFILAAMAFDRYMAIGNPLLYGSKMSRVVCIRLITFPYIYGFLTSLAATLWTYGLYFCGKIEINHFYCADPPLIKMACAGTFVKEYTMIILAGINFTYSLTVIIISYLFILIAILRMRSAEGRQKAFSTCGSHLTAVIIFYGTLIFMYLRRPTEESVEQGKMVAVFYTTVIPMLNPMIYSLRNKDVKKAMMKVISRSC
In outline:
as §1

Consider `CC1CCc2nccnc21` (stereo not given), for which the “odorant receptor agonist call” value in the assay with OR5K3 (Homo sapiens) and with OR5K4 (Homo sapiens) was “inactive” throughout.
For `CC(C)=CC1CC(C)CCO1` (stereo not given), the “odorant receptor agonist call” value with OR5M3 (Homo sapiens) is “inactive”.
Still for that read-out and setting: in the case of `CCOC(C)OCC` it was “inactive”; in that of `CC(C)CCCCCCCCCCC=O`, “inactive”; in that of `CSSSC`, “inactive”.
The same measure, in the same setting: in the case of `CCCSSCCC` it was “inactive”.
For the compound `C=C1CCC2(C(C)C)CC12` (stereo not given), the “odorant receptor agonist call” value with OR5M3 (Homo sapiens) was “inactive”.
As to `CSSc1ccoc1C`, the “odorant receptor agonist call” value with OR5M3 (Homo sapiens) is “inactive”.
Same read-out and setting: in the case of `CCCC=CC=O` it was “inactive”; in that of `CCc1ccc(O)cc1`, “inactive”.
Consider `CCCCCCCCC1CCC(=O)O1` (stereo not given), for which the “odorant receptor agonist call” value with OR5M3 (Homo sapiens) was “inactive”.
On the same count and under the same terms, in the case of `CC(=O)C(C)O` (stereo not given) it was “inactive”; in that of `Cc1occc1S`, “inactive”; in that of `CCCCCCCCCC(=O)OCC`, “inactive”.
Still for that read-out and setting: in the case of `CCOC(=O)C(C)CC` (stereo not given) it was “inactive”; in that of `C=Cc1ccc(O)c(OC)c1`, “inactive”.
The same measure, in the same setting: in the case of `CCCCC(C)CCC(=O)O` (stereo not given) it was “inactive”; in that of `CC=CC(=O)C1=C(C)CCCC1(C)C`, “inactive”; in that of `CC(C)CCO`, “inactive”.
Take `CCCCC1OC(=O)CC1C` (stereo not given): the “odorant receptor agonist call” value with OR5M3 (Homo sapiens) is “inactive”.
Take `SCCc1ccccc1`: the “odorant receptor agonist call” value with OR5M3 (Homo sapiens) is “inactive”.
As for `C=C1CCC2CC1C2(C)C` (stereo not given), the “odorant receptor agonist call” value with OR5M3 (Homo sapiens) was “inactive”.
On the same count and under the same terms, in the case of `CC1(C)OC=CC1=O` it was “inactive”; in that of `CCO`, “inactive”.
Regarding `CCCC(=O)C(C)CC` (stereo not given), the “odorant receptor agonist call” value with OR5M3 (Homo sapiens) is “inactive”.
Same read-out and setting: in the case of `O=C(O)CCc1ccccc1` it was “inactive”.
On the same count and under the same terms, in the case of `CCCC(S)CCO` (stereo not given) it was “inactive”; in that of `CC=Cc1ccc(OC)cc1`, “inactive”; in that of `CC(C)c1ccc(C=O)cc1`, “inactive”.
The same measure, in the same setting: in the case of `CCC=CCCC=CCO` it was “inactive”; in that of `CCC=CCCC=O`, “inactive”.
Regarding `CC(C)(S)CCOC=O`, the “odorant receptor agonist call” value with OR5M3 (Homo sapiens) was “inactive”.
On the same count and under the same terms, in the case of `CCOC(C)=O` it was “inactive”.
On the same count and under the same terms, in the case of `CCC=O` it was “inactive”.
On to `CCCCCc1ccccn1`, for which the “odorant receptor agonist call” value in the assay with OR5M3 (Homo sapiens) is “inactive”.
In the case of `CCCC(=O)OC`, the “odorant receptor agonist call” value with OR5M3 (Homo sapiens) was “inactive”.
Same read-out and setting: in the case of `CC=CC(=O)C(C)CC` (stereo not given) it was “inactive”; in that of `COC(=O)C(C)C`, “inactive”.
The same measure, in the same setting: in the case of `CCc1cccc(O)c1` it was “inactive”.
